Compound activity (PubChem)
NR2E3 ag-1: NR2E3 (human) agonism | GST-NR2E3/biotin-RetCOR TR-FRET, 1536-well | Q9Y5X4 | inhibition of corepressor binding, % at 4.78 µM | 320,000 compounds, 0.12% hits | AID 2300;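 active = percent inhibition above the cutoff of mean plus 3 SD of all tested compounds, set per screening campaign, cut at about 20% in these data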;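 also: 0% = DMSO wells and 100% = biotin wells as full block of FRET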
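Test system: GST-NR2E3 and biotin-RetCOR proteins | Quantity: 1.35 nM GST-tagged NR2E3 final | Medium: Tris pH 7.5 | Also added: 7 nM biotin-RetCOR | Dosing: Compound at 4.8 µM, single dose | Timing: 5 h at 4 °C | Detection: Time-resolved FRET | Read-out basis: Percent inhibition | Benchmarks: Biotin wells as high control, 0.6% DMSO wells as low control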
MT1-MMP act inh: inhibitors of human MT1-MMP activation; HT1080 RFP-PRO-GFP cells, GFP/RFP ratio fluorescence, overnight; percent of plate control window, DMSO zero; GFP/RFP ratio change, % at 20 µM; 360,000 compounds, 0.061% hits; AID 651647;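 active = GFP/RFP ratio change of at least 30% with cell ATP level not reduced by more than half and red fluorescence within 50% of control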
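Test system: HT1080 cells expressing an RFP-PRO-GFP fluorescent reporter construct / Compound dosing: single-point 20 µM compound, 1% DMSO / Schedule: cells overnight before dosing, compound overnight, 37 °C, 5% CO2 / Evaluation: GFP/RFP fluorescence ratio / Control set: DMSO and RFP-L50D-GFP cell wells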
SKN-1 block: C. elegans SKN-1 inhibition | C. elegans VP596 Pgst-4::GFP/RFP ratio, acrylamide-induced, 24 h | inhibition, % at 21.8 µM | 360,000 compounds, 0.49% hits | AID 624304;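 active = interference check ratio from 0.5 to 1.5 plus GFP to RFP signal ratio inhibition reaching or exceeding a fixed threshold, cut at about 30% in these data, passing the limit was not always enough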
PG9 binder: small molecules binding HIV-1 gp120 antibody PG9; 360,000 compounds, 0.43% hits; AID 624416; inhibition, % at 6.7 µM; TR-FRET gp120-PG9 antibody binding; in the data active = inhibition above about 8.5%
NR2E3 ag-2: activates human NR2E3 receptor; 360,000 compounds, 0.35% hits; CHO-S Gal4-NCOR/VP16-NR2E3 two-hybrid, luciferase; Q9Y5X4; inhibition of corepressor binding, % at 3.98 µM;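 active = inhibition above the mean of all tested compounds plus 3 SD, cut at about 70% in these data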;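 also: 0% = DMSO with NR2E3 transfected cells and 100% = cells lacking NR2E3 construct; higher means lower luciferase signal from less NR2E3 corepressor binding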
Rev-erbA mod: modulators of human Rev-erb alpha DNA binding. P20393. Rev-erbα–FITC-DNA binding, fluorescence polarization, 90 min. activity, % at 10 µM. 370,000 compounds, 0.79% hits. AID 1259318;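 active = activity above about 14%, limit read from the data; passing the limit was not always enough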;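 also: 0% = DMSO wells with 35 nM protein and 100% = DMSO wells with 750 nM protein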
Target sequence (P20393 whole entry, looked up): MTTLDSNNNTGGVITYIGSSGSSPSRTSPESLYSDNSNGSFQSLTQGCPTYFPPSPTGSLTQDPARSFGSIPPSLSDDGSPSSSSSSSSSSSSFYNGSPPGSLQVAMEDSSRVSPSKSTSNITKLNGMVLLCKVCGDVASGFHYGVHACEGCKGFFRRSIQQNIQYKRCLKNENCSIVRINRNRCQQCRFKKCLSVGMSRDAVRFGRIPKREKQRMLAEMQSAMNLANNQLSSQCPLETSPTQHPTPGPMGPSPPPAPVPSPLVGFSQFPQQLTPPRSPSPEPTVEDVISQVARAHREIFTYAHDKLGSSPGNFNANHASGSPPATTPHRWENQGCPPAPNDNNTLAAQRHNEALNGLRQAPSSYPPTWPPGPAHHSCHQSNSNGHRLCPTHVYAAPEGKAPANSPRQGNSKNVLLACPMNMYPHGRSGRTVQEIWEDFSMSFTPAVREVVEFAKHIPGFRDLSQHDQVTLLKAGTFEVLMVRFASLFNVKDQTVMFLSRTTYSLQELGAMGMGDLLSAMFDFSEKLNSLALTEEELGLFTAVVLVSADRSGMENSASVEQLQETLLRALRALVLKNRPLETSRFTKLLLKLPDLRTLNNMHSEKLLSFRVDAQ
* = called active by the depositor; nt = not tested or not shown. Compounds with a hit are over-represented: about 1.9% of the library has one in this group of screens.

SMILES | NR2E3 ag-1 | MT1-MMP act inh | SKN-1 block | PG9 binder | NR2E3 ag-2 | Rev-erbA mod
COc1ccc(C(=O)c2[nH]c(N)c(C(=O)c3c[nH]c4ccccc34)c2-c2ccc(F)c(OC)c2)cc1 | nt | nt | nt | -2 | nt | 2
COc1ccc(N2C(=O)CC(Sc3nc(C)cc(C)c3C#N)C2=O)cc1 (stereo not given) | 3 | 6 | -2 | -3 | -33 | -2
COn1c(-c2ccc(Cl)cc2)nc2ccc(Cl)cc21 | 0 | 2 | 87* | -1 | -39 | 1
O=C(Nc1nccs1)c1ccc(-c2ccccc2Cl)o1 | 0 | 5 | 53* | 0 | -114 | -7
Cc1ccc2nc(-c3ccc(F)cc3)c(Cc3cccc(F)c3)n2c1 | nt | nt | nt | 1 | nt | -1
Cn1nnnc1Sc1ncnc2scc(-c3ccc(C(F)(F)F)cc3)c12 | 3 | -2 | 25 | 0 | 17 | 8
Cc1cc(OCCCCN2C(=O)NC(C)(C)C2=O)cc(C)c1Cl | -1 | 0 | 39* | 2 | -1 | 11
CCN(C(=O)CN1C(=O)S/C(=C\c2ccc(Cl)cc2)C1=O)C1CCS(=O)(=O)C1 (stereo not given) | 3 | -3 | -3 | 0 | -9 | 2
Cc1ccc(N)c([N+](=O)[O-])c1 | 0 | -2 | 7 | 0 | 15 | 7
COc1ccccc1C(=O)N1CCN(C(=O)[C@H](CCc2ccccc2)NC(=O)[C@H]2O[C@@H](n3cnc4c(N)ncnc43)[C@H](O)[C@@H]2O)CC1 | nt | nt | nt | -1 | nt | -4
Cc1cc(C)n(-c2ccc(C(=O)Oc3ccc4c(c3)OCO4)cc2)n1 | -2 | -10 | 37* | -2 | 16 | 4
C[C@@H]1CCCCO[C@@H](CN(C)C(=O)CCC(F)(F)F)[C@@H](C)CN([C@H](C)CO)C(=O)c2cc(NS(=O)(=O)c3cccs3)ccc2O1 | nt | nt | nt | 0 | nt | 8
O=C(Nc1nccs1)c1ccc(-c2ccc(F)cc2)o1 | 3 | 6 | 52* | -1 | -146 | -5
NS(=O)(=O)c1ccc(CCNc2ncnc3sccc23)cc1 | 3 | -4 | 2 | 0 | 12 | 0
COc1cc(Br)c(C[N+]2(CCOCCC3CCC4CC3C4(C)C)CCOCC2)cc1OC (stereo not given) | nt | nt | nt | nt | nt | 6
Cc1ccc2nc(SCC(=O)Nc3ccc4c(c3)CCC4)[nH]c2c1 | 0 | 0 | 11 | 0 | 2 | -5
Fc1ccc(Nc2cccc3nccnc23)cc1 | -4 | 2 | 45* | -2 | -20 | 12
O=C1/C(=C/c2ccccc2)CCCc2ccccc21 | 0 | 0 | 47* | 2 | -17 | 4
CCN1/C(=C\C(=S)Nc2ccccc2)Sc2ccccc21 | -4 | -9 | 24 | -4 | -17 | 4
CCOC(=O)[C@]12CCCC=C1N(Cc1ccco1)C(=O)[C@H](CC(=O)N1CCCCC1)C2 | nt | 3 | 5 | -1 | 8 | 1
COc1ccc(CCN2CCC(Nc3nc4ccccc4n3Cc3ccc(F)cc3)CC2)cc1 | 0 | 0 | -2 | 1 | -9 | -7
CCOC(=O)/C(=N\Nc1ccc(Br)cc1)N1CC(C)OC(C)C1 (stereo not given) | 0 | -7 | 10 | nt | 77* | nt
O=C(Nc1cccnc1Cl)c1cc(-c2cccc(O)c2)on1 | -17 | -2 | 15 | -1 | -4 | -19
Cc1[nH]nc2c1C(c1cccc(C(F)(F)F)c1)N(Cc1ccccc1)C2=O (stereo not given) | nt | nt | nt | 0 | nt | 6
Cc1c(-c2nc(-c3cccnc3)no2)cccc1[N+](=O)[O-] | 5 | 2 | 42* | 0 | -78 | -4
Cc1cc(/C=C\c2ccc3cc(N(C)C)ccc3[n+]2C)c(C)n1-c1ccccc1 | 5 | 15 | 76 | nt | 100* | nt
Cc1ccc(C(=O)OCC(=O)c2c[nH]c3ccccc23)cc1 | 0 | -2 | 3 | 1 | -38 | -4
CCN(C(=O)COC(=O)c1cc(-c2cccc3ccccc23)nc2ccccc12)C1CCS(=O)(=O)C1 (stereo not given) | 2 | -5 | 39* | 3 | 12 | 6
N/C(=N\OC(=O)c1ccc(Cl)c(Cl)c1)c1cccnc1 | -1 | 5 | 51* | -2 | -21 | 2
CC(C)(C)c1ccc(/C=C(\c2nc3ccccc3[nH]2)S(=O)(=O)c2ccccc2)cc1 | 1 | -29 | 3 | nt | 81* | nt
